In brackets after ≈: the same amount, converted by molar mass.
How the values were obtained:
[1] = Metabolic stability in human liver microsomes assessed as compound remaining at 10 uM after 30 mins by HPLC analysis; assay type: ADME, Microsome; conditions: read-out: Stability
How it was run: (§1)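 Compound at 10 µM was incubated with 1 mg/ml mouse or pooled human liver microsomes in 0.1 M phosphate buffer, pH 7.4. Reaction was started with NADPH and run 30 min at 37 °C. Result is % parent remaining.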

[2] = molecular target: T1, Melanin-concentrating hormone receptor 1 (Homo sapiens, UniProt Q99705); experiment: Antagonist activity at human MCHR1 expressed in CHO-K1 cells assessed as inhibition of MCH peptide mediated response measuring [3H]inositol phosphate production by IP3-SPA-YSI assay; assay type: functional, cell-based
[3] = Solubility of the compound in 5% DMSO and 95% PBS after overnight incubation using plate shaker; assay type: physicochemical
How it was run: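 A 10 mM DMSO stock was diluted into PBS to a final 500 µM (5% DMSO). The mix was left to precipitate overnight at RT on a plate shaker, then centrifuged. Supernatant absorbance was read at 260, 280 and 620 nm. Solubility is the absorbance ratio of PBS supernatant to an acetonitrile reference (100 and 500 µM). The 620 nm reading was used to exclude visible contamination.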

[4] = Stability in mouse blood assessed as compound remaining after 30 mins by HPLC analysis; assay type: ADME, tissue-based; conditions: read-out: Stability
[5] = Metabolic stability in mouse liver microsomes assessed as compound remaining at 10 uM after 30 mins by HPLC analysis; assay type: ADME, Microsome; conditions: read-out: Stability; how it was run: as §1
[6] = molecular target: T1, Melanin-concentrating hormone receptor 1; experiment: biochemical; assay type: cell-based, CHO-K1
hERG (KCNH2) = hERG (KCNH2) (Homo sapiens, UniProt Q12809); experiment: Inhibition of human ERG at 1 uM
[7] = molecular target: Voltage-gated inwardly rectifying potassium channel KCNH2 (Homo sapiens, UniProt Q12809)
[8] = molecular target: T1, Melanin-concentrating hormone receptor 1; experiment: Antagonist activity at human MCHR1 expressed in CHO-K1 cells assessed as inhibition of MCH peptide mediated response measuring [3H]inositol phosphate production at 10 uM by IP3-SPA-YSI assay; assay type: functional, cell-based; parameters: scale not given: the % may be the effect or the level left
[9] = Tmax in Swiss albino mouse plasma at 30 mg/kg, po; assay type: ADME, organism-based; parameters: dose 30 mg/kg, route oral
How it was run: (§2)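 Swiss Albino mice given a single oral dose of 30 mg/kg. Plasma and brain were sampled over 0–8 h. AUC(0–8), Cmax, Tmax and t1/2 were derived for each matrix.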

[10] = AUC (0 to 8 hrs) in Swiss albino mouse plasma at 30 mg/kg, po; assay type: ADME, organism-based; parameters: time < 8 hr, dose 30 mg/kg, route oral; how it was run: as §2
[11] = Half life in Swiss albino mouse plasma at 30 mg/kg, po; assay type: ADME, organism-based; parameters: dose 30 mg/kg, route oral; how it was run: as §2
Mus musculus = experiment: Antiobesity activity in diet induced obese C57BL/6J mouse assessed as decrease in body weight at 30 mg/kg, po bid for 14 days measured at day 14 relative to control; assay type: functional; parameters: scale not given: the % may be the effect or the level left
How it was run: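 C57BL/6J mice were fed a high-fat diet (60% calories from fat) for about 3 months, to roughly 45 g average body weight. Animals were grouped by initial weight. Dosing was oral, 30 mg/kg twice daily for 14 days, against vehicle controls (n = 12). Body weight and food intake were recorded daily.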

[12] = Tmax in Swiss albino mouse brain at 30 mg/kg, po; assay type: ADME, organism-based; parameters: dose 30 mg/kg, route oral; how it was run: as §2
[13] = AUC (0 to 8 hrs) in Swiss albino mouse brain at 30 mg/kg, po; assay type: ADME, organism-based; parameters: time < 8 hr, dose 30 mg/kg, route oral; how it was run: as §2
[14] = Cmax in Swiss albino mouse brain at 30 mg/kg, po; assay type: ADME, organism-based; parameters: dose 30 mg/kg, route oral; how it was run: as §2
[15] = Cmax in Swiss albino mouse plasma at 30 mg/kg, po; assay type: ADME, organism-based; parameters: dose 30 mg/kg, route oral; how it was run: as §2
[16] = Half life in Swiss albino mouse brain at 30 mg/kg, po; assay type: ADME, organism-based; parameters: dose 30 mg/kg, route oral; how it was run: as §2
[17] = 5% DMSO and 95% PBS, read-out: solubility

T1 sequence (Q99705 whole entry): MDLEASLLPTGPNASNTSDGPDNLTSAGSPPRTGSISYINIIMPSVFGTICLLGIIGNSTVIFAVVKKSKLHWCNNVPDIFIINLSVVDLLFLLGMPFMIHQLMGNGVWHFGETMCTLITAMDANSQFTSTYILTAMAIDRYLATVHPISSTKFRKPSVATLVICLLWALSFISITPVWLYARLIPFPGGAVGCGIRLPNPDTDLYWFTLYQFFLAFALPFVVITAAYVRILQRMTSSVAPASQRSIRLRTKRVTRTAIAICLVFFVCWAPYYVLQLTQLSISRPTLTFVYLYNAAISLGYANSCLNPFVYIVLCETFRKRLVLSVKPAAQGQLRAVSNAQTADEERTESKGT
hERG (KCNH2), sequence (Q12809 whole entry): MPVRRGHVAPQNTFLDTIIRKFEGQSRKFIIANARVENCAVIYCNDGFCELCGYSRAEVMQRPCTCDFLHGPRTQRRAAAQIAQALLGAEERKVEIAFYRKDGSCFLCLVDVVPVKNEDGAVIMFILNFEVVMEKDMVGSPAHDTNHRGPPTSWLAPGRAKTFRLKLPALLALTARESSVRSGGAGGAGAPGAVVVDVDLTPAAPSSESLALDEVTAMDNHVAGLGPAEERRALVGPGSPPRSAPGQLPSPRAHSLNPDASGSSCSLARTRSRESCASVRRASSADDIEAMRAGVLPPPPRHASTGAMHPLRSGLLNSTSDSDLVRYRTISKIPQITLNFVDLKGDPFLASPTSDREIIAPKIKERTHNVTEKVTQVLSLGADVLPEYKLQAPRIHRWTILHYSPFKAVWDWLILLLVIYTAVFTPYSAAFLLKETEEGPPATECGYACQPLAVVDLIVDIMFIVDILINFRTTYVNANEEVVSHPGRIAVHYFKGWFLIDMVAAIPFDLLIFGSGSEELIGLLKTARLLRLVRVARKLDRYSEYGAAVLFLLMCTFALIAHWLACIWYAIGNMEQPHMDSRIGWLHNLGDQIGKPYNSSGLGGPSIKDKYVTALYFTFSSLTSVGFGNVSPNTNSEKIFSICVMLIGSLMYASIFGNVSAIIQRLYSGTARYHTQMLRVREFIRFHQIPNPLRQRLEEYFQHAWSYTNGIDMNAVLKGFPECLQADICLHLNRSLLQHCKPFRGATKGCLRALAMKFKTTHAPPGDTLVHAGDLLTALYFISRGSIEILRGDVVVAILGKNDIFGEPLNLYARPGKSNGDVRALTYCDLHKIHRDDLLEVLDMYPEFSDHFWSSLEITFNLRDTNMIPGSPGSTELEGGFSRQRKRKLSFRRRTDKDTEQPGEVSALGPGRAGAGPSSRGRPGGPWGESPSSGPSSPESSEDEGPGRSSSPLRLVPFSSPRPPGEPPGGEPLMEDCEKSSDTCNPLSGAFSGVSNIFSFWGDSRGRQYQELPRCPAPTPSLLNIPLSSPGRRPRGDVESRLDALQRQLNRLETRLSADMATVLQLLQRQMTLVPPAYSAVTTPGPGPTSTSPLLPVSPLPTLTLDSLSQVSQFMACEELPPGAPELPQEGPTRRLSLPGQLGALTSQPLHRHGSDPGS
Voltage-gated inwardly rectifying potassium channel KCNH2, sequence (Q12809 whole entry): as above

IC50 [2] [nM] | IC50 [6] [nM] | Structure (SMILES) | also measured
45 | 84 | Cc1nc(N2CCN(C(=O)C3CCC3)CC2)nc2ccc(NC(=O)COc3ccc(OC(F)(F)F)cc3)cc12 | remaining at 0.5 h, 10 µM [1]: 52%; solubility [3, 17]: 4 µM (≈ 2.17 µg/mL); remaining at 0.5 h [4]: 45%; remaining at 0.5 h, 10 µM [5]: 69%
160 | 141 | Cc1nc(N2CCN(C(=O)CC(C)C)CC2)nc2ccc(NC(=O)COc3ccc(Cl)cc3)cc12 | –
156 | 327 | Cc1nc(N2CCC(O)(C3CCCCC3)CC2)nc2ccc(NC(=O)COc3ccc(OC(F)(F)F)cc3)cc12 | –
14 | 10 | Cc1nc(N2CCC(C(=O)C3CC3)CC2)nc2ccc(NC(=O)COc3ccc(OC(F)(F)F)cc3)cc12 | inhibition at 1 µM (hERG (KCNH2)): 32%
158 | 325 | Cc1nc(N2CCN(C(=O)C3CCC3)CC2)nc2ccc(NC(=O)COc3ccc(Cl)cc3)cc12 | –
163 | 150 | Cc1nc(N2CCC(O)CC2)nc2ccc(NC(=O)COc3ccc(Cl)cc3)cc12 | –
> 10000 | 7300 | Cc1nc(N2CCN(C(=O)c3ccccc3)CC2)nc2ccc(NC(=O)COc3ccc(Cl)cc3)cc12 | –
4 | 19 | Cc1nc(N2CCC(N3CCCC3=O)CC2)nc2ccc(NC(=O)COc3ccc(OC(F)(F)F)cc3)cc12 | IC50 [7]: 3700 nM
181 | 213 | COC1CCN(c2nc(C)c3cc(NC(=O)COc4ccc(Cl)cc4)ccc3n2)CC1 | –
25 | 15 | Cc1nc(N2CCC(C(=O)NC(C)C)CC2)nc2ccc(NC(=O)COc3ccc(Cl)cc3)cc12 | remaining at 0.5 h, 10 µM [1]: 70%; solubility [3, 17]: 132 µM (≈ 65.5 µg/mL); remaining at 0.5 h [4]: 49%; remaining at 0.5 h, 10 µM [5]: 11%
4 | 7 | Cc1nc(N2CCC(NC(=O)NC(C)C)CC2)nc2ccc(NC(=O)COc3ccc(Cl)cc3)cc12 | solubility ([3]; buffer): Insoluble
– | 636 | Cc1nc(N2CCC(O)(C(N)=O)CC2)nc2ccc(NC(=O)COc3ccc(OC(F)(F)F)cc3)cc12 | Activity [8]: 72%
9 | 17 | Cc1nc(N2CCC(C(=O)NC(C)C)CC2)nc2ccc(NC(=O)COc3ccc(OC(F)(F)F)cc3)cc12 | –
295 | 215 | COCC(=O)N1CCN(c2nc(C)c3cc(NC(=O)COc4ccc(Cl)cc4)ccc3n2)CC1 | –
33 | 36 | Cc1nc(N2CCN(C(=O)C(C)C)CC2)nc2ccc(NC(=O)COc3ccc(OC(F)(F)F)cc3)cc12 | –
– | 690 | CCN1CCN(c2nc(C)c3cc(NC(=O)COc4ccc(Cl)cc4)ccc3n2)CC1 | –
59 | 116 | CCC1(O)CCN(c2nc(C)c3cc(NC(=O)COc4ccc(OC(F)(F)F)cc4)ccc3n2)CC1 | –
246 | 782 | Cc1nc(N2CCN(CC(C)(C)C)CC2)nc2ccc(NC(=O)COc3ccc(Cl)cc3)cc12 | –
> 10000 | > 10000 | Cc1nc(N2CCC(N3CCCC3)CC2)nc2ccc(NC(=O)C(C)(C)Oc3ccc(Cl)cc3)cc12 | –
610 | 150 | Cc1nc(N2CCC(N)CC2)nc2ccc(NC(=O)COc3ccc(Cl)cc3)cc12 | –
401 | 258 | Cc1nc(N2CCC(N3CCCC3)CC2)nc2ccc(NC(=O)C(C)Oc3ccc(Cl)cc3)cc12 (stereo unspecified) | inhibition at 1 µM (hERG (KCNH2)): 76%; solubility [3, 17]: 272 µM (≈ 134 µg/mL); remaining at 0.5 h [4]: 67%; remaining at 0.5 h, 10 µM [5]: 34%
827 | 237 | Cc1nc(N2CCC(C)(O)CC2)nc2ccc(NC(=O)COc3ccc(Cl)cc3)cc12 | –
3 | 9 | Cc1nc(N2CCC(C(=O)NC3CC3)CC2)nc2ccc(NC(=O)COc3ccc(OC(F)(F)F)cc3)cc12 | –
> 10000 | > 10000 | Cc1nc(N2CCC(O)CC2)nc2ccc(NC(=O)C(C)(C)Oc3ccc(Cl)cc3)cc12 | –
146 | 251 | Cc1nc(N2CCN(C(=O)C3CC3)CC2)nc2ccc(NC(=O)COc3ccc(Cl)cc3)cc12 | –

IC50 [2] [nM] | IC50 [6] [nM] | Structure (SMILES) | also measured
30 | 49 | Cc1nc(N2CCN(C(=O)C3CC3)CC2)nc2ccc(NC(=O)COc3ccc(OC(F)(F)F)cc3)cc12 | remaining at 0.5 h, 10 µM [1]: 59%; solubility [3, 17]: 8 µM (≈ 4.24 µg/mL); remaining at 0.5 h, 10 µM [5]: 43%
80 | 22 | Cc1nc(N2CCC(N)CC2)nc2ccc(NC(=O)COc3ccc(OC(F)(F)F)cc3)cc12 | –
81 | 20 | Cc1nc(N2CCC(N3CCCC3)CC2)nc2ccc(NC(=O)COc3ccc(Cl)cc3)cc12 | IC50 [7]: 450 nM
115 | 45 | Cc1nc(N2CCN(C3CCOCC3)CC2)nc2ccc(NC(=O)COc3ccc(Cl)cc3)cc12 | remaining at 0.5 h, 10 µM [1]: 39%; solubility [3, 17]: 15 µM (≈ 7.44 µg/mL); remaining at 0.5 h, 10 µM [5]: 1%
31 | 7 | Cc1nc(N2CCN(C3CCOCC3)CC2)nc2ccc(NC(=O)COc3ccc(OC(F)(F)F)cc3)cc12 | –
150 | 96 | Cc1nc(N2CCN(C3CCCC3)CC2)nc2ccc(NC(=O)COc3ccc(Cl)cc3)cc12 | –
1040 | 116 | Cc1nc(N2CCN(C(=O)C3CCCCC3)CC2)nc2ccc(NC(=O)COc3ccc(Cl)cc3)cc12 | –
100 | 635 | Cc1nc(N2CCC(O)(c3cccc(F)c3)CC2)nc2ccc(NC(=O)COc3ccc(OC(F)(F)F)cc3)cc12 | –
305 | 180 | Cc1nc(N2CCCCC2)nc2ccc(NC(=O)COc3ccc(Cl)cc3)cc12 | –
32 | 23 | Cc1nc(N2CCC(C(N)=O)CC2)nc2ccc(NC(=O)COc3ccc(OC(F)(F)F)cc3)cc12 | –
16 | 6 | Cc1nc(N2CCC(N3CCOCC3)CC2)nc2ccc(NC(=O)COc3ccc(OC(F)(F)F)cc3)cc12 | Tmax [9]: 1 h; AUC(0-t) at 8 h [10]: 1.02 µM·h; half-life [11]: 3 h; solubility [3, 17]: 12 µM (≈ 6.55 µg/mL); Activity (Mus musculus): 12%; Tmax [12]: 1 h; AUC(0-t) at 8 h [13]: 6.21 µM·h; remaining at 0.5 h [4]: 29%; Cmax [14]: 2660 nM; Cmax [15]: 430 nM; half-life [16]: 1.7 h
> 10000 | > 10000 | Cc1nc(N2CCN(S(C)(=O)=O)CC2)nc2ccc(NC(=O)COc3ccc(Cl)cc3)cc12 | –
55 | 150 | Cc1nc(N2CCC(O)(c3ccc(F)cc3)CC2)nc2ccc(NC(=O)COc3ccc(OC(F)(F)F)cc3)cc12 | –
54 | 15 | Cc1nc(N2CCC(NC(=O)C(C)C)CC2)nc2ccc(NC(=O)COc3ccc(Cl)cc3)cc12 | remaining at 0.5 h, 10 µM [1]: 23%; solubility [3, 17]: 205 µM (≈ 102 µg/mL); remaining at 0.5 h, 10 µM [5]: 9%
27 | 79 | Cc1nc(N2CCC(O)(C3CCC3)CC2)nc2ccc(NC(=O)COc3ccc(OC(F)(F)F)cc3)cc12 | inhibition at 1 µM (hERG (KCNH2)): 31%
384 | 208 | CCC1(O)CCN(c2nc(C)c3cc(NC(=O)COc4ccc(Cl)cc4)ccc3n2)CC1 | –
18 | 47 | Cc1nc(N2CCC(C(=O)N(C)C)CC2)nc2ccc(NC(=O)COc3ccc(OC(F)(F)F)cc3)cc12 | –
91 | 225 | Cc1nc(N2CCN(C(=O)C(C)C)CC2)nc2ccc(NC(=O)COc3ccc(Cl)cc3)cc12 | –
3800 | 220 | Cc1nc(N2CCN(C)CC2)nc2ccc(NC(=O)COc3ccc(Cl)cc3)cc12 | –
350 | 305 | Cc1nc(N2CCN(C(=O)C3CCCC3)CC2)nc2ccc(NC(=O)COc3ccc(Cl)cc3)cc12 | –
67 | 354 | Cc1nc(N2CCC(O)(c3ccccc3)CC2)nc2ccc(NC(=O)COc3ccc(OC(F)(F)F)cc3)cc12 | –
350 | 270 | Cc1nc(N2CCN(C3CC3)CC2)nc2ccc(NC(=O)COc3ccc(Cl)cc3)cc12 | –
120 | 31 | Cc1nc(N2CCC(N3CCCC3)CC2)nc2ccc(NC(=O)COc3ccc(OC(F)(F)F)cc3)cc12 | –
33 | 101 | Cc1nc(N2CCC(O)(C3CC3)CC2)nc2ccc(NC(=O)COc3ccc(OC(F)(F)F)cc3)cc12 | –
59 | 213 | Cc1nc(N2CCC(O)(c3ccc(F)cn3)CC2)nc2ccc(NC(=O)COc3ccc(OC(F)(F)F)cc3)cc12 | –

Source: ChEMBL document CHEMBL2016458, “Design and optimization of quinazoline derivatives as melanin concentrating hormone receptor 1 (MCHR1) antagonists” (Bioorg Med Chem Lett, 2012)
